Assay results: ChEMBL document CHEMBL1142929, “The use of aminoglycoside derivatives to study the mechanism of aminoglycoside 6'-N-acetyltransferase and the role of 6'-NH2 in antibacterial activity” (2007)
The source made the active and inactive calls. The calls are words filed in the database; no cut-off is given here.

Columns and labels:
Staphylococcus aureus = experiment: Antibacterial activity against Staphylococcus aureus at 30 ug/disc […]; format: functional, organism-based; details: in the assay text read “paper disc method” for “dilution method”
Method in brief: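 Disc diffusion on LB solid medium with 30 µg compound per paper disc; growth inhibition of the S. aureus strain (sensitive to usual antibiotics) scored visually.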

Escherichia coli [1] = experiment: Antibacterial activity against kanamycin-resistant Escherichia coli pETAACWT at 30 ug/disc […]; format: functional, organism-based
Escherichia coli [2] = experiment: Antibacterial activity against gentamycin-resistant Escherichia coli JR88 at 30 ug/disc […]; format: functional, organism-based
Enterococcus faecium = experiment: Inhibition of Enterococcus faecium aminoglycoside 6'-N-acetyltransferase
Escherichia coli [3] = experiment: Antibacterial activity against kanamycin-resistant Escherichia coli JR67 at 30 ug/disc […]; format: functional, organism-based
Escherichia coli [4] = experiment: Antibacterial activity against kanamycin-resistant Escherichia coli JR66 at 30 ug/disc […]; format: functional, organism-based
Escherichia coli [5] = experiment: Antimicrobial activity against Escherichia coli MG1655 by dilution method; format: functional
Method in brief: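 MIC by standard broth dilution: overnight MG1655 cultures in LB (aminoglycoside-sensitive strain) diluted 100-fold, growth read as OD at 600 nm.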

Escherichia coli [6] = experiment: Antibacterial activity against kanamycin-resistant Escherichia coli pSF815A-1 at 30 ug/disc […]; format: functional, organism-based

SMILES: NCC(=O)NC[C@H]1O[C@H](O[C@H]2[C@H](O)[C@@H](O)[C@H](N)C[C@@H]2N)[C@H](N)[C@@H](O)[C@@H]1O
- Activity (Staphylococcus aureus): inactive
- Activity (Escherichia coli [1]): inactive
- Activity (Escherichia coli [2]): inactive
- Activity (Enterococcus faecium): inactive
- Activity (Escherichia coli [3]): inactive
- Activity (Escherichia coli [4]): inactive
- MIC (Escherichia coli [5]): < 50 µg/mL

SMILES: NC[C@H]1O[C@H](O[C@H]2[C@H](O)[C@@H](O)[C@H](N)C[C@@H]2N)[C@H](N)[C@@H](O)[C@@H]1O [NEAMINE]
- MIC (Escherichia coli [5]): < 6.25 µg/mL

SMILES: N[C@H]1[C@@H](O[C@H]2[C@H](O)[C@@H](O)[C@H](N)C[C@@H]2N)O[C@H](CNC(=O)Cc2cccc3ccccc23)[C@@H](O)[C@@H]1O
- Activity (Staphylococcus aureus): inactive
- Activity (Escherichia coli [1]): inactive
- Activity (Escherichia coli [2]): inactive
- Activity (Enterococcus faecium): inactive
- Activity (Escherichia coli [3]): inactive
- Activity (Escherichia coli [4]): inactive

SMILES: N[C@H]1[C@@H](O[C@H]2[C@H](O)[C@@H](O)[C@H](N)C[C@@H]2N)O[C@H](CNC(=O)CO)[C@@H](O)[C@@H]1O
- Activity (Staphylococcus aureus): inactive
- Activity (Escherichia coli [1]): inactive
- Activity (Escherichia coli [2]): inactive
- Activity (Enterococcus faecium): inactive
- Activity (Escherichia coli [3]): inactive
- Activity (Escherichia coli [4]): inactive
- MIC (Escherichia coli [5]): < 25 µg/mL

SMILES: C#CCC(=O)NC[C@H]1O[C@H](O[C@H]2[C@H](O)[C@@H](O)[C@H](N)C[C@@H]2N)[C@H](N)[C@@H](O)[C@@H]1O
- Activity (Staphylococcus aureus): inactive
- Activity (Escherichia coli [1]): inactive
- Activity (Escherichia coli [2]): inactive
- Activity (Enterococcus faecium): inactive
- Activity (Escherichia coli [3]): inactive
- Activity (Escherichia coli [4]): inactive

SMILES: N[C@H]1[C@@H](O[C@H]2[C@H](O)[C@@H](O)[C@H](N)C[C@@H]2N)O[C@H](CNC(=O)CS)[C@@H](O)[C@@H]1O
- Activity (Staphylococcus aureus): inactive
- Activity (Escherichia coli [1]): inactive
- Activity (Escherichia coli [2]): inactive
- Activity (Enterococcus faecium): inactive
- Activity (Escherichia coli [3]): inactive
- Activity (Escherichia coli [4]): inactive

SMILES: N[C@H]1[C@@H](O[C@H]2[C@H](O)[C@@H](O)[C@H](N)C[C@@H]2N)O[C@H](CNC(=O)c2ccccc2)[C@@H](O)[C@@H]1O
- Activity (Staphylococcus aureus): inactive
- Activity (Escherichia coli [1]): inactive
- Activity (Escherichia coli [2]): inactive
- Activity (Enterococcus faecium): inactive
- Activity (Escherichia coli [3]): inactive
- Activity (Escherichia coli [4]): inactive
- Activity (Escherichia coli [6]): inactive

SMILES: [N-]=[N+]=NCC(=O)NC[C@H]1O[C@H](O[C@H]2[C@H](O)[C@@H](O)[C@H](N)C[C@@H]2N)[C@H](N)[C@@H](O)[C@@H]1O
- Activity (Staphylococcus aureus): inactive
- Activity (Escherichia coli [1]): inactive
- Activity (Escherichia coli [2]): inactive
- Activity (Enterococcus faecium): inactive
- Activity (Escherichia coli [3]): inactive
- Activity (Escherichia coli [4]): inactive

SMILES: NCCC(=O)NC[C@H]1O[C@H](O[C@H]2[C@H](O)[C@@H](O)[C@H](N)C[C@@H]2N)[C@H](N)[C@@H](O)[C@@H]1O
- Activity (Staphylococcus aureus): inactive
- Activity (Escherichia coli [1]): inactive
- Activity (Escherichia coli [2]): inactive
- Activity (Enterococcus faecium): inactive
- Activity (Escherichia coli [3]): inactive
- Activity (Escherichia coli [4]): inactive
